# From publication PMC12709667 (Journal of Clinical Pharmacology, 2025)
# What was measured:
# [1] = molecular target: T1, BCRP (Homo sapiens, UniProt Q9UNQ0); assay: ABC transporter inhibition, inside-out vesicles; assay type: in vitro ADME
# T1 sequence (Q9UNQ0 1-655): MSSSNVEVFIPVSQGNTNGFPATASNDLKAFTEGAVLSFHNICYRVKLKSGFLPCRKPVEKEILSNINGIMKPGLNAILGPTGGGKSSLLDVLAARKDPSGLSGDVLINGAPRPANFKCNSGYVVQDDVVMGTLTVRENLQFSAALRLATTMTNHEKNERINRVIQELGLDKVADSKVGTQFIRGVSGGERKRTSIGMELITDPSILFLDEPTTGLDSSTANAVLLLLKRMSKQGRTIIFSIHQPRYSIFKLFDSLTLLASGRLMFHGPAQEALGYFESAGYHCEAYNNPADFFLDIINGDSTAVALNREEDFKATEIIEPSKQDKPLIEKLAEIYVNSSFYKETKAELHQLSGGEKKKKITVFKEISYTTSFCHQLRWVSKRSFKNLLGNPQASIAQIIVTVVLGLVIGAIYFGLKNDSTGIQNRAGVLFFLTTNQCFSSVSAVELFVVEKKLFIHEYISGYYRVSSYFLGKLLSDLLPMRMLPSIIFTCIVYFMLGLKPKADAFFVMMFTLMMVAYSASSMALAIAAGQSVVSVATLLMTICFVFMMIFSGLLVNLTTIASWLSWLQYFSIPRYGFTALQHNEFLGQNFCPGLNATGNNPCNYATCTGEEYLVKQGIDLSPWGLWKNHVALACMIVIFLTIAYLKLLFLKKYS
# Summary of the method: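 Inhibition of human BCRP transport was measured in inside-out membrane vesicles prepared from cells overexpressing the human ABC transporter.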
# [2] = molecular target: T2, UGT1A3 (Homo sapiens, UniProt P35503); assay: Phase 2 enzyme inhibition; assay type: in vitro ADME
# T2 sequence (P35503 29-534): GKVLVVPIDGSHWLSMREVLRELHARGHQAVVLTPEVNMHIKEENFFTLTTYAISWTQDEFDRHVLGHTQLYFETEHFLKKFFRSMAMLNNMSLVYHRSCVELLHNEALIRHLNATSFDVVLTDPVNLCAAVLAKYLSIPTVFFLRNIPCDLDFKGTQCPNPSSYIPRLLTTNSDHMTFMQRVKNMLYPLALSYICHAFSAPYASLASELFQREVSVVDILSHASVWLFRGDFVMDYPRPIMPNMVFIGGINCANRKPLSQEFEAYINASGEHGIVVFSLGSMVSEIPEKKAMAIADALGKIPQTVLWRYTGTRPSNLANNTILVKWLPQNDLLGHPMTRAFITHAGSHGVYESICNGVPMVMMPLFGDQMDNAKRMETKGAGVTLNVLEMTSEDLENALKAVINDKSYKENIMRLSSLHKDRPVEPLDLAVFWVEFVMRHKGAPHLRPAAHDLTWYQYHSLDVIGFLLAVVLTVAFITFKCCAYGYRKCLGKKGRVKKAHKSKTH
# [3] = In vitro blood/plasma partitioning; assay type: in vitro ADME; conditions: human, whole blood
# Summary of the method: (§1)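 Test compound was added to rat, monkey or human whole blood and incubated, then centrifuged to obtain plasma. The plasma concentration was measured by LC-MS. It was compared with the concentration in directly spiked plasma of the same species.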
# [4] = In vitro blood/plasma partitioning; assay type: in vitro ADME; conditions: monkey, whole blood
# Summary of the method: as §1
# [5] = 28-day toxicology study; assay type: in vivo, monkey; conditions: monkeys
# [6] = molecular target: CYP3A4 (Homo sapiens, UniProt P08684); assay: biochemical; assay type: in vitro ADME
# CYP3A4, sequence (P08684 whole entry): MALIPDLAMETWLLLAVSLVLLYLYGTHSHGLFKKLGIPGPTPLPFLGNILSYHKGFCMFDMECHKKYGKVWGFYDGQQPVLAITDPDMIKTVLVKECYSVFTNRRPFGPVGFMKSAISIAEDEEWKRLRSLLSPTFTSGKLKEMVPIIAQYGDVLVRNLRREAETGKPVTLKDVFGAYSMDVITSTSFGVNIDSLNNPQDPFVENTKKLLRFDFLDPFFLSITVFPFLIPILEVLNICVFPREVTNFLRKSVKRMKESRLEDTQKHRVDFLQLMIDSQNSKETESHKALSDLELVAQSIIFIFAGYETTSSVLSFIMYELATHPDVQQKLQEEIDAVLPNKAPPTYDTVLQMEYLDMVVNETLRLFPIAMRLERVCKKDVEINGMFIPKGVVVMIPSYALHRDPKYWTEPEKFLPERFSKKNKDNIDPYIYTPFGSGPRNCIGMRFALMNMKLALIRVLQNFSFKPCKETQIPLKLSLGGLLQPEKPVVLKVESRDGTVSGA
# [7] = molecular target: T3, CYP2C19 (Homo sapiens, UniProt P33261); assay: Cytochrome P450 inhibition; assay type: in vitro ADME
# T3 sequence (P33261 whole entry): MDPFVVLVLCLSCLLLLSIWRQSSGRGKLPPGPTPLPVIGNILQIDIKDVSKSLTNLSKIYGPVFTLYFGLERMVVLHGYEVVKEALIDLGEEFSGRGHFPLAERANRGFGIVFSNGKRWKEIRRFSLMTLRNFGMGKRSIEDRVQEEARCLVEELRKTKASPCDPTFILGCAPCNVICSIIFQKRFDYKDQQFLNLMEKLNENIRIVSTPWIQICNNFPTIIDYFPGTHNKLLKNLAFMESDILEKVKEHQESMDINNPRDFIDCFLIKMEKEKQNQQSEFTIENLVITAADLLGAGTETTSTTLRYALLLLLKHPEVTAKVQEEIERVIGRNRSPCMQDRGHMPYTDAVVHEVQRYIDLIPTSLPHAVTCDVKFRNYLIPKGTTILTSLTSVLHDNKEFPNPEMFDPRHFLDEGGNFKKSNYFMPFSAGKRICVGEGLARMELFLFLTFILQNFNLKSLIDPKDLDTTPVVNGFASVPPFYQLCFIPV
# [8] = In vitro blood/plasma partitioning; assay type: in vitro ADME; conditions: rat, whole blood
# Summary of the method: as §1
# [9] = molecular target: T4, CYP1A2 (Homo sapiens, UniProt P05177); assay type: in vitro ADME
# T4 sequence (P05177 1-516): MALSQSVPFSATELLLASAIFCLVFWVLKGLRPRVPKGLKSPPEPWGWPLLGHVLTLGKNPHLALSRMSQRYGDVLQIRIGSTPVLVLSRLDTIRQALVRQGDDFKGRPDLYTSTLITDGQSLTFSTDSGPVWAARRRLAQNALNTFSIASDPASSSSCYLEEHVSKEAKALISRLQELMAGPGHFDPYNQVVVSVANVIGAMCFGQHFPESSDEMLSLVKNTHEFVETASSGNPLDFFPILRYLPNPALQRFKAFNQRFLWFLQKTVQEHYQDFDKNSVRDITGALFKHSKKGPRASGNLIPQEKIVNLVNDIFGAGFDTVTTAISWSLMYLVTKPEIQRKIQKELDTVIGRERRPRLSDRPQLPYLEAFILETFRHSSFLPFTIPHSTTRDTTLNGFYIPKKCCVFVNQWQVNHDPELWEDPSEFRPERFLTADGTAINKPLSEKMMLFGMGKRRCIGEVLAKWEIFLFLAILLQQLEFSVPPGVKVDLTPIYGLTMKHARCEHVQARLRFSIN
# [10] = Quantitative whole-body autoradiography tissue distribution in mice; assay type: in vivo, mouse; conditions: for association of radioactivity with melanin: pigmented mice
# Summary of the method: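 Quantitative whole-body autoradiography after dosing with [14C]-labelled test compound, in non-pigmented (albino) and partially pigmented C57 mice. Frozen carcasses were sectioned and imaged at timepoints from 1 h to 168 h postdose to measure tissue radioactivity. Melanin-containing tissues (skin, uveal tract) were included.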
# [11] = molecular target: T3, CYP2C19; assay: DDI victim study with fluvoxamine; assay type: in vivo; conditions: with strong CYP2C19 inhibitor fluvoxamine
# [12] = [14C] ADME study in male albino CD1 mice; assay type: in vivo, mouse
# Summary of the method: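 Male albino CD1 mice received one oral dose of 50 mg/kg (5 MBq/kg) [14C]-labelled test compound. Blood and plasma were counted for total radioactivity. Urine and faeces were collected for excretion balance, and plasma, urine and faeces were used for metabolite profiling.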
compound,measurement,setting,value
O=c1[nH]c(=O)c(Cc2cccc(C(F)(F)F)c2)c([C@H]2CC[C@H](c3ccccc3)CC2)[nH]1 [miricorilant],IC50,[1],0.48 µM
same,inhibition of UGT1A3,[2],did not inhibit
same,blood plasma ratio,[3],1.14
same,blood plasma ratio,[4],0.83
same,adverse effects in 28‐day toxicology study,[5],No adverse effects
same,IC50,[6],3.4 µM
same,time dependence of CYP3A4 inhibition,[6],not time dependent
same,inhibition of CYP2C19,[7],No inhibition
same,blood plasma ratio,[8],0.84
same,inhibition of CYP1A2,[9],No inhibition
same,radioactivity in the lens of the eye,[10]; albino mice,not present at quantifiable levels
same,radioactivity in the brain and spinal cord,"[10]; albino mice, 4 and 8 h",low levels
same,time of peak tissue concentration of radioactivity,"[10]; albino mice, majority of tissues (pancreas, liver, gall bladder etc.)",4 h
same,radioactivity in the liver,[10]; mice,high concentrations
same,association of radioactivity with melanin,[10],no long‐term association
same,association of radioactivity with melanin,[10]; listed as [^14C]‐miricorilant,no affinity
same,clinical sensitivity as substrate of CYP2C19,[11],moderately sensitive substrate
same,recovery of radioactivity,[12]; by 24 h postdose,quantitative recovery
same,elimination of radioactivity in urine,[12]; single oral 50 mg/kg,0.13% ± 0.04%
same,fecal elimination of radioactivity,[12]; single oral 50 mg/kg,98.7% ± 2.48%
same,share of total radioactivity in plasma,[12]; single oral 50 mg/kg,69%
